We go through nine compounds from publication PMC12951621 (Toxicology, 2025).

Data set [1] relates to hTERT-RPTEC. Briefly: Uptake / intracellular accumulation and P ratio, hTERT-RPTEC in 96-well plates. Type of data set: in vitro ADME, human. To be noted: 24 h, cell lysates and media. In short, it runs like this: (§1)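 Cells seeded uncoated at 32,000 per well in 96-well plates, grown 6 days at 37°C, 5% CO2, medium changed every 48 h. Exposed to test compound in 150 μL medium (PFAS 5 μM final). Medium sampled at 4 and 24 h; cells PBS-rinsed and M-PER lysed at 24 h. Acetonitrile precipitation with internal standards, then LC-MS/MS. Two-compartment model, P ratio = medium/cell concentration; n ≥ 3.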

For data set [2], the system named is hTERT-RPTEC-OAT1. Type of data set: in vitro ADME, human. To be noted: 96-well plates; for Accumulation in cells versus medium: 24 h, cell lysates and media, OAT1-overexpressing cells. In outline:
as §1

The subject of data set [3] is hTERT-RPTEC-OAT1. Nature of the data set: Directional transport, recovery and P ratio, hTERT-RPTEC-OAT1 Transwells. The class given is in vitro ADME, human. To be noted: for Recovery pattern, apical (A→B) versus basolateral (B→A) treatment: 24 h, donor and recipient media and cell lysates. In outline: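 hTERT-RPTEC-OAT1 cells seeded on fibronectin-coated (100 μg/mL, 1 h, 37°C) Transwells at 22,050 cells/insert. Cultured 2 days at 37°C, 5% CO2; inserts under 65 Ω×cm2 TEER excluded. Test compound (PFAS 5 μM final) added apically (A→B) or basolaterally (B→A), fresh medium opposite. Both chambers sampled at 4 and 24 h; cells lysed (M-PER, 10 min, RT) at 24 h. LC-MS/MS after acetonitrile precipitation with internal standards. Three-compartment Bayesian MCMC fit gave P1–P4; P ratio = P2P4/P1P3; n ≥ 4.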

Details of data set [4]: species or system human. To be noted: index chemical half-life 3.14 years divided by relative renal clearance.
The subject of data set [5] is hTERT-RPTEC-OAT1. Briefly: TEER barrier integrity, hTERT-RPTEC-OAT1 Transwells. Type of data set: cell-based, human. To be noted: 24 hrs post-treatment. In outline:
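Resistance read with an epithelial voltohmmeter and Ag/AgCl probes after treatment. Blank-membrane resistance subtracted, then multiplied by 0.143 cm2 growth area; reported as Ω×cm2. Pre-treatment cultures under 65 Ω×cm2 excluded; n ≥ 4.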

Data set [6] has as its system hTERT-RPTEC-OAT1. Briefly: LDH release. Type of data set: cell-based, human. To be noted: 24 hrs exposure, relative to vehicle controls, 96-well plates. In outline:
(§2)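 LDH activity measured with a biochemical kit in medium sampled after 24 h exposure to test compound. Expressed as % of vehicle-treated cultures. Compared by one-way ANOVA with Dunnett's post hoc test (p < 0.05). Replicates: n ≥ 3 in 96-well plates, n ≥ 4 in Transwells.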

For data set [7], the system named is hTERT-RPTEC. Briefly: LDH release. The class given is cell-based, human. Conditions: 24 hrs exposure, relative to vehicle controls, 96-well plates. In short, it runs like this: as §2
For data set [8], the system named is hTERT-RPTEC-OAT1. Briefly: LDH release. The class given is cell-based, human. To be noted: 24 hrs exposure, relative to vehicle controls, Transwells. In outline:
as §2
In general terms: LDH in the medium is a marker of cell lysis.

Data set [9] concerns hTERT-RPTEC-OAT1. Set-up: species or system human. Conditions: 96-well plates, two-compartment model. In short, it runs like this: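 96-well P ratio (medium/cell concentration, two-compartment model, assuming P1 = P2) entered a physiologically based kidney model. CLrenal,free was calculated from renal arterial blood flow (QK), proximal tubule flow (QPT) and P ratio, and predictions were set against literature human in vivo values.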

[10] abbreviates: applied from the basolateral side (B→A).

SMILES strings stand for the structures.

With `O=S(=O)(O)CCC(F)(F)C(F)(F)C(F)(F)C(F)(F)C(F)(F)C(F)(F)C(F)(F)C(F)(F)F` [8:2 FTS, 8:2 Fluorotelomer sulfonic acid], the “Accumulation in cells versus medium” value in the data set on hTERT-RPTEC [1] and in the data set on hTERT-RPTEC-OAT1 [2] was “tended to accumulate more in cells” in each case. The “Recovery pattern, apical (A→B) versus basolateral (B→A) treatment” value in the data set on hTERT-RPTEC-OAT1 [3] is reported as “divergent recovery patterns depending on dosing orientation”.
Take `O=S(=O)(O)C(F)(F)C(F)(F)C(F)(F)C(F)(F)F` [PFBS, Perfluorobutanesulfonic acid]: the Predicted human half-life entry in [4] is recorded as “Days/Months”.
As to `O=C(O)C(F)(F)C(F)(F)C(F)(F)C(F)(F)C(F)(F)C(F)(F)C(F)(F)C(F)(F)C(F)(F)F` [PFDA, Perfluorodecanoic acid], the “Accumulation in cells versus medium” value in the data set with hTERT-RPTEC [1] and in the data set with hTERT-RPTEC-OAT1 [2] was “tended to accumulate more in cells” in each case. Further, in the data set on hTERT-RPTEC-OAT1 [5] (setting [10]), the TEER entry is recorded as “small but significant decrease in TEER”. Also, the “Recovery pattern, apical (A→B) versus basolateral (B→A) treatment” value in the data set with hTERT-RPTEC-OAT1 [3] is reported as “divergent recovery patterns depending on dosing orientation”.
For the compound `O=C(O)C(F)(F)C(F)(F)C(F)(F)C(F)(F)C(F)(F)F` [PFHxA, Perfluorohexanoic acid], the Predicted human half-life result in [4] is “Days/Months”.
With `O=C(O)C(F)(F)C(F)(F)C(F)(F)C(F)(F)C(F)(F)C(F)(F)C(F)(F)F` [PFOA, Perfluorooctanoic acid], the LDH release result in the data set on hTERT-RPTEC-OAT1 [6] was “small but significant increase in LDH release”.
For the compound `O=S(=O)(O)C(F)(F)C(F)(F)C(F)(F)C(F)(F)C(F)(F)C(F)(F)C(F)(F)C(F)(F)F` [PFOS, Perfluorooctanesulfonic acid], the “Recovery pattern, apical (A→B) versus basolateral (B→A) treatment” value in the data set with hTERT-RPTEC-OAT1 [3] is reported as “divergent recovery patterns depending on dosing orientation”.
As to `O=C(O)C(F)(F)C(F)(F)C(F)(F)C(F)(F)C(F)(F)C(F)(F)C(F)(F)C(F)(F)C(F)(F)C(F)(F)F` [PFUnDA, Perfluoroundecanoic acid], the “Accumulation in cells versus medium” value in the data set on hTERT-RPTEC [1] and in the data set on hTERT-RPTEC-OAT1 [2] was “tended to accumulate more in cells” in each case. The TEER result in the data set on hTERT-RPTEC-OAT1 [5] (setting [10]) is reported as “small but significant decrease in TEER”. Moreover, the “Recovery pattern, apical (A→B) versus basolateral (B→A) treatment” value with hTERT-RPTEC-OAT1 [3] is given as “divergent recovery patterns depending on dosing orientation”.
For `CCCCCCCC[N+](CCCCCCCC)(CCCCCCCC)CCCCCCCC.[Br-]` [TAB, tetraoctyl ammonium bromide, reference compound], the LDH release result in the data set with hTERT-RPTEC [7], in the data set on hTERT-RPTEC-OAT1 [8] and with hTERT-RPTEC-OAT1 [6] was “significant LDH release” throughout. Moreover, the TEER result with hTERT-RPTEC-OAT1 [5] was “pronounced reduction in TEER”.
For `C[C@H](Cn1cnc2c(N)ncnc21)OCP(=O)(O)O` [Tenofovir, Tenofovir (TFV), reference compound], the “Predicted renal clearance, OAT1-overexpressing cells versus parental cells” value in the data set with hTERT-RPTEC-OAT1 [9] is “significantly lower”. Also, in the data set on hTERT-RPTEC-OAT1 [2], the “P ratio, OAT1-overexpressing cells versus parental cells” value is listed as “roughly 100 fold lower” and the “Accumulation in cells versus medium” value is on record as “enhanced accumulation in the OAT1-overexpressing cells”. In the data set on hTERT-RPTEC-OAT1 [3] (ratios of measured concentrations), the Intracellular association entry was “higher intracellular association”.
